Test results from ChEMBL document CHEMBL1121923, “N2- and C-7 substituted actinomycin D analogues: synthesis, DNA-binding affinity, and biochemical and biological properties. Structure-activity relationship” (J Med Chem, 1981).
In brackets after ≈: the same amount, converted by molar mass.

Key:
P388 [1] = experiment: Concentration required for 50% inhibition of incorporation of labeled thymidine by p388 cells for synthesis of DNA (in vitro); type: functional; settings: Mus musculus, read-out: ED50 (the source's name)
P388 [2] = experiment: Median survival time of the P388 cells implanted CDF1 male mice in vivo; type: functional, Mus musculus
Procedure, shortened: (§1)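 CDF1 male mice, groups of seven, given 10^6 P388 cells ip on day 0; drug ip in 5% DMSO–saline on days 1, 5 and 9; controls received vehicle; range of doses tested, optimal nontoxic dose listed; median survival time; %ILS = (treated − control)/control × 100; average of two or more experiments.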

P388 [3] = experiment: Concentration required for 50% inhibition of incorporation of labeled uridine by P388 cells for the synthesis of RNA (in vitro); type: functional; settings: Mus musculus, read-out: ED50 (the source's name)
CCRF-CEM = experiment: In vitro antitumor activity against human lymphoblastic leukemia cells.; type: functional; settings: read-out: ID50 (the source's name)
Procedure, shortened: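 Human lymphoblastic leukemia CCRF-CEM cells grown in suspension culture; growth inhibition in vitro; ID50 (ng/mL) reported as the 50% inhibitory dose.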

P388 [4] = experiment: Percent of increased life span of P388 cells implanted CDF1 male mice; type: functional, Mus musculus; procedure, shortened: as §1
P388 [5] = experiment: Optimal dose for antitumor activity was measured in P388 cells of CDF1 male mice in vivo; type: functional, Mus musculus; procedure, shortened: as §1
Bos taurus = species on record: Bos taurus; experiment: Thermal denaturation (deltaTm) of compound against calf thymus DNA was measured; type: ADME; settings: cattle, in vitro
Procedure, shortened: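 Calf thymus DNA (MW 100 000–500 000) in 0.01 M phosphate, 5 × 10^-3 M EDTA, pH 7.0; drug 7 × 10^-4 M, DNA nucleotide 7 × 10^-3 M; 259 nm absorbance read at 0.25–1.0 °C steps; Tm taken at 50% hyperchromicity; ΔTm = complex Tm minus DNA Tm.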

SMILES | EC50 (P388 [1]) | MST (P388 [2]) | EC50 (P388 [3]) | IC50 (CCRF-CEM) | ILS (P388 [4]) | Optimal dose (P388 [5]) | Delta Tm (Bos taurus)
Cc1c2oc3c(C)c(OC(=O)C45CC6CC(CC(C6)C4)C5)cc(C(=O)N[C@@H]4C(=O)N[C@H](C(C)C)C(=O)N5CCC[C@H]5C(=O)N(C)CC(=O)N(C)[C@@H](C(C)C)C(=O)O[C@@H]4C)c3nc-2c(C(=O)N[C@@H]2C(=O)N[C@H](C(C)C)C(=O)N3CCC[C@H]3C(=O)N(C)CC(=O)N(C)[C@@H](C(C)C)C(=O)O[C@@H]2C)c(N)c1=O | 730 nM | 28 days | 176 nM | 0.2 µg/mL (≈ 0.14 µM) | 167% | 0.5 mg/kg | 
CCCNc1c(C(=O)N[C@@H]2C(=O)N[C@H](C(C)C)C(=O)N3CCC[C@H]3C(=O)N(C)CC(=O)N(C)[C@@H](C(C)C)C(=O)O[C@@H]2C)c2nc3c(C(=O)N[C@@H]4C(=O)N[C@H](C(C)C)C(=O)N5CCC[C@H]5C(=O)N(C)CC(=O)N(C)[C@@H](C(C)C)C(=O)O[C@@H]4C)ccc(C)c3oc-2c(C)c1=O | > 5500 nM | 17 days | 1820 nM | 0.45 µg/mL (≈ 0.347 µM) | 55% | 1.2 mg/kg | 
Cc1c2oc3c(C)ccc(C(=O)N[C@@H]4C(=O)N[C@H](C(C)C)C(=O)N5CCC[C@H]5C(=O)N(C)CC(=O)N(C)[C@@H](C(C)C)C(=O)O[C@@H]4C)c3nc-2c(C(=O)N[C@@H]2C(=O)N[C@H](C(C)C)C(=O)N3CCC[C@H]3C(=O)N(C)CC(=O)N(C)[C@@H](C(C)C)C(=O)O[C@@H]2C)c(NCCCCCCCCN)c1=O |  | 14 days |  | 0.31 µg/mL (≈ 0.224 µM) | 27% | 1.8 mg/kg | 
Cc1c2oc3c(C)c(OCc4ccc(Cl)c(Cl)c4)cc(C(=O)N[C@@H]4C(=O)N[C@H](C(C)C)C(=O)N5CCC[C@H]5C(=O)N(C)CC(=O)N(C)[C@@H](C(C)C)C(=O)O[C@@H]4C)c3nc-2c(C(=O)N[C@@H]2C(=O)N[C@H](C(C)C)C(=O)N3CCC[C@H]3C(=O)N(C)CC(=O)N(C)[C@@H](C(C)C)C(=O)O[C@@H]2C)c(N)c1=O |  | 19 days |  |  | 81% | 0.5 mg/kg | 
Cc1c2oc3c(C)ccc(C(=O)N[C@@H]4C(=O)N[C@H](C(C)C)C(=O)N5CCC[C@H]5C(=O)N(C)CC(=O)N(C)[C@@H](C(C)C)C(=O)O[C@@H]4C)c3nc-2c(C(=O)N[C@@H]2C(=O)N[C@H](C(C)C)C(=O)N3CCC[C@H]3C(=O)N(C)CC(=O)N(C)[C@@H](C(C)C)C(=O)O[C@@H]2C)c(NCCCCCCCCCCN)c1=O | 2700 nM | 18 days | 700 nM | 0.28 µg/mL (≈ 0.198 µM) | 64% | 1.8 mg/kg | 
Cc1c2oc3c(C)ccc(C(=O)N[C@@H]4C(=O)N[C@H](C(C)C)C(=O)N5CCC[C@H]5C(=O)N(C)CC(=O)N(C)[C@@H](C(C)C)C(=O)O[C@@H]4C)c3nc-2c(C(=O)N[C@@H]2C(=O)N[C@H](C(C)C)C(=O)N3CCC[C@H]3C(=O)N(C)CC(=O)N(C)[C@@H](C(C)C)C(=O)O[C@@H]2C)c(NCCCN)c1=O | 430 nM | 30 days | 118 nM | 0.3 µg/mL (≈ 0.229 µM) | 172% | 1.2 mg/kg | 
Cc1c2oc3c(C)c(OC(=O)c4ccc5ccccc5c4)cc(C(=O)N[C@@H]4C(=O)N[C@H](C(C)C)C(=O)N5CCC[C@H]5C(=O)N(C)CC(=O)N(C)[C@@H](C(C)C)C(=O)O[C@@H]4C)c3nc-2c(C(=O)N[C@@H]2C(=O)N[C@H](C(C)C)C(=O)N3CCC[C@H]3C(=O)N(C)CC(=O)N(C)[C@@H](C(C)C)C(=O)O[C@@H]2C)c(N)c1=O |  | 18 days |  |  | 71% | 0.9 mg/kg | 
Cc1c2oc3c(C)c(OCc4ccc([N+](=O)[O-])cc4)cc(C(=O)N[C@@H]4C(=O)N[C@H](C(C)C)C(=O)N5CCC[C@H]5C(=O)N(C)CC(=O)N(C)[C@@H](C(C)C)C(=O)O[C@@H]4C)c3nc-2c(C(=O)N[C@@H]2C(=O)N[C@H](C(C)C)C(=O)N3CCC[C@H]3C(=O)N(C)CC(=O)N(C)[C@@H](C(C)C)C(=O)O[C@@H]2C)c(N)c1=O |  | 14 days |  | 0.5 µg/mL (≈ 0.355 µM) | 33% | 0.6 mg/kg | 
CCOc1cc(C(=O)N[C@@H]2C(=O)N[C@H](C(C)C)C(=O)N3CCC[C@H]3C(=O)N(C)CC(=O)N(C)[C@@H](C(C)C)C(=O)O[C@@H]2C)c2nc3c(C(=O)N[C@@H]4C(=O)N[C@H](C(C)C)C(=O)N5CCC[C@H]5C(=O)N(C)CC(=O)N(C)[C@@H](C(C)C)C(=O)O[C@@H]4C)c(N)c(=O)c(C)c-3oc2c1C | 1630 nM | 20 days | 151 nM | 0.17 µg/mL (≈ 0.131 µM) | 91% | 0.45 mg/kg | 
Cc1c2oc3c(C)c(OCc4ccc(Cl)cc4)cc(C(=O)N[C@@H]4C(=O)N[C@H](C(C)C)C(=O)N5CCC[C@H]5C(=O)N(C)CC(=O)N(C)[C@@H](C(C)C)C(=O)O[C@@H]4C)c3nc-2c(C(=O)N[C@@H]2C(=O)N[C@H](C(C)C)C(=O)N3CCC[C@H]3C(=O)N(C)CC(=O)N(C)[C@@H](C(C)C)C(=O)O[C@@H]2C)c(N)c1=O |  | 16 days |  | 0.5 µg/mL (≈ 0.358 µM) | 52% | 0.45 mg/kg | 
CCCCOc1cc(C(=O)N[C@@H]2C(=O)N[C@H](C(C)C)C(=O)N3CCC[C@H]3C(=O)N(C)CC(=O)N(C)[C@@H](C(C)C)C(=O)O[C@@H]2C)c2nc3c(C(=O)N[C@@H]4C(=O)N[C@H](C(C)C)C(=O)N5CCC[C@H]5C(=O)N(C)CC(=O)N(C)[C@@H](C(C)C)C(=O)O[C@@H]4C)c(N)c(=O)c(C)c-3oc2c1C | 11300 nM | 14 days | 770 nM |  | 33% | 0.75 mg/kg | 
Cc1c2oc3c(C)c(OC(=O)c4ccccc4)cc(C(=O)N[C@@H]4C(=O)N[C@H](C(C)C)C(=O)N5CCC[C@H]5C(=O)N(C)CC(=O)N(C)[C@@H](C(C)C)C(=O)O[C@@H]4C)c3nc-2c(C(=O)N[C@@H]2C(=O)N[C@H](C(C)C)C(=O)N3CCC[C@H]3C(=O)N(C)CC(=O)N(C)[C@@H](C(C)C)C(=O)O[C@@H]2C)c(N)c1=O |  | 20 days |  | 2.5 µg/mL (≈ 1.82 µM) | 91% | 0.75 mg/kg | 
CCCCNc1c(C(=O)N[C@@H]2C(=O)N[C@H](C(C)C)C(=O)N3CCC[C@H]3C(=O)N(C)CC(=O)N(C)[C@@H](C(C)C)C(=O)O[C@@H]2C)c2nc3c(C(=O)N[C@@H]4C(=O)N[C@H](C(C)C)C(=O)N5CCC[C@H]5C(=O)N(C)CC(=O)N(C)[C@@H](C(C)C)C(=O)O[C@@H]4C)ccc(C)c3oc-2c(C)c1=O |  | 15 days |  | 0.95 µg/mL (≈ 0.724 µM) | 36% | 0.9 mg/kg | 
Cc1c2oc3c(C)c(O)c(N)c(C(=O)N[C@@H]4C(=O)N[C@H](C(C)C)C(=O)N5CCC[C@H]5C(=O)N(C)CC(=O)N(C)[C@@H](C(C)C)C(=O)O[C@@H]4C)c3nc-2c(C(=O)N[C@@H]2C(=O)N[C@H](C(C)C)C(=O)N3CCC[C@H]3C(=O)N(C)CC(=O)N(C)[C@@H](C(C)C)C(=O)O[C@@H]2C)c/c1=N/Cc1ccco1 | 2450 nM |  | 810 nM |  |  |  | 
Cc1c2oc3c(C)c(O)c(N)c(C(=O)N[C@@H]4C(=O)N[C@H](C(C)C)C(=O)N5CCC[C@H]5C(=O)N(C)CC(=O)N(C)[C@@H](C(C)C)C(=O)O[C@@H]4C)c3nc-2c(C(=O)N[C@@H]2C(=O)N[C@H](C(C)C)C(=O)N3CCC[C@H]3C(=O)N(C)CC(=O)N(C)[C@@H](C(C)C)C(=O)O[C@@H]2C)cc1=N | 1230 nM |  | 82 nM |  |  |  | 
Cc1c2oc3c(C)c(O)c(N)c(C(=O)N[C@@H]4C(=O)N[C@H](C(C)C)C(=O)N5CCC[C@H]5C(=O)N(C)CC(=O)N(C)[C@@H](C(C)C)C(=O)O[C@@H]4C)c3nc-2c(C(=O)N[C@@H]2C(=O)N[C@H](C(C)C)C(=O)N3CCC[C@H]3C(=O)N(C)CC(=O)N(C)[C@@H](C(C)C)C(=O)O[C@@H]2C)c/c1=N/Cc1ccc[nH]1 [listing 1 of 2 here] | 370 nM |  | 184 nM |  |  |  | 
Cc1c2oc3c(C)c(O)c(N)c(C(=O)N[C@@H]4C(=O)N[C@H](C(C)C)C(=O)N5CCC[C@H]5C(=O)N(C)CC(=O)N(C)[C@@H](C(C)C)C(=O)O[C@@H]4C)c3nc-2c(C(=O)N[C@@H]2C(=O)N[C@H](C(C)C)C(=O)N3CCC[C@H]3C(=O)N(C)CC(=O)N(C)[C@@H](C(C)C)C(=O)O[C@@H]2C)c/c1=N/Cc1ccccc1 | 2700 nM |  | 1400 nM |  |  |  | 
Cc1c2oc3c(C)c(O)c(N)c(C(=O)N[C@@H]4C(=O)N[C@H](C(C)C)C(=O)N5CCC[C@H]5C(=O)N(C)CC(=O)N(C)[C@@H](C(C)C)C(=O)O[C@@H]4C)c3nc-2c(C(=O)N[C@@H]2C(=O)N[C@H](C(C)C)C(=O)N3CCC[C@H]3C(=O)N(C)CC(=O)N(C)[C@@H](C(C)C)C(=O)O[C@@H]2C)c/c1=N/Cc1ccc[nH]1 [listing 2 of 2 here] |  |  |  |  |  |  | 15.8
CCCCCNc1c(C(=O)N[C@@H]2C(=O)N[C@H](C(C)C)C(=O)N3CCC[C@H]3C(=O)N(C)CC(=O)N(C)[C@@H](C(C)C)C(=O)O[C@@H]2C)c2nc3c(C(=O)N[C@@H]4C(=O)N[C@H](C(C)C)C(=O)N5CCC[C@H]5C(=O)N(C)CC(=O)N(C)[C@@H](C(C)C)C(=O)O[C@@H]4C)ccc(C)c3oc-2c(C)c1=O |  |  |  |  |  |  | 0
Cc1c2oc3c(C)c(O)c(N)c(C(=O)N[C@@H]4C(=O)N[C@H](C(C)C)C(=O)N5CCC[C@H]5C(=O)N(C)CC(=O)N(C)[C@@H](C(C)C)C(=O)O[C@@H]4C)c3nc-2c(C(=O)N[C@@H]2C(=O)N[C@H](C(C)C)C(=O)N3CCC[C@H]3C(=O)N(C)CC(=O)N(C)[C@@H](C(C)C)C(=O)O[C@@H]2C)c/c1=N/Cc1cccc(Oc2ccccc2)c1 | 1500 nM |  | 700 nM |  |  |  | 
